Results as given in ChEMBL document CHEMBL4513216, “Probing the Open Global Health Chemical Diversity Library for Multistage-Active Starting Points for Next-Generation Antimalarials” (ACS Infect Dis, 2020).

Experiment: Toxicity liver stage against HepG2, at 10uM
Format: cell-based
Parameters: test concentration 10 uM, cell line HepG2-A16-CD81EGFP
Conditions: human, HepG2-A16-CD81EGFP cells; read-out: INHIBITION
In short: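 Uninfected HepG2-A16-CD81EGFP cells, 3 × 10^3 per well, 1536-well, plated on prespotted compound at 10 μM final, parasite-free screening media added to match infected plates; puromycin 10 μM positive, DMSO 0.5% negative; run in parallel with 48 h PbLuc assay at 37 °C, 5% CO2; viability by CellTiter-Glo luminescence, normalized to controls.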

Row | Structure (SMILES) | cytotoxicity at 10 µM
1 | CN(C)CCNC(=O)c1ccc(OC2CCN(C(=O)CO)CC2)c(Cl)c1 | -2.43%
2 | C=C(C)CN(c1cn[nH]c1)S(=O)(=O)c1cccc(C#N)c1 | 3.84%
3 | CN1CCN(C(=O)[C@H]2C[C@H]3[C@H](CCN3Cc3cccs3)O2)CC1 | -7.64%
4 | O=C1CCCCN1CCCNCc1cnc(C2CCC2)s1 | 0.00973%
5 | NC(=O)CSc1nnc2[nH]c(=O)c3c(n12)CCCC3 | -4.44%
6 | CC(C)c1cc(CN(C)C(=O)C(C)N2CCc3ccccc3C2)no1 (centres undefined) | 4.24%
7 | CC(C)c1nc(CC(=O)N2CCN(C)CC2c2ccccc2)cs1 (centres undefined) | -12.6%
8 | CCc1noc(C(C)N2CCN(C)CC2)n1 (centres undefined) | -3.21%
9 | CCOCC1CN(C(=O)N(C)C)Cc2nn(C)cc21 (centres undefined) | -11.9%
10 | CC(C)(C)c1nc(CC(=O)NCCC(=O)Nc2ccncc2)cs1 | 12.8%
11 | OCC1CCCCN1Cc1cc(O)c2cccc(F)c2n1 (centres undefined) | -0.357%
12 | CCN1CCN(Cc2ccnc(-c3cccnc3)n2)CC1 | -5.23%
13 | COCCn1cc(C(=O)N2CCCC2c2cccc(F)c2)ccc1=O (centres undefined) | -3.48%
14 | CC(=O)N1CCCCCC1C1CCN(Cc2nnc(C(C)(C)C)o2)CC1 (centres undefined) | -42.3%
15 | Cc1cc(C(=O)N2C[C@@H]3CC[C@H]2CN(C)C3)ccc1Cl | -8.23%
16 | CS(=O)(=O)CCC(=O)N(Cc1c(F)cccc1F)C1CCCC1 | -12.9%
17 | CN(Cc1noc(C(C)(C)C)n1)Cc1ccccc1N1CCCCC1 | -4.73%
18 | O=C(NCc1cc2ccccc2s1)c1cc(CN2CCCC(O)C2)on1 (centres undefined) | -40%
19 | CCc1nnc(CN2CCC(C3CCCCCN3C(=O)C3CC3)CC2)o1 (centres undefined) | -49.7%
20 | COCC1CN(Cc2cnn(C)c2)Cc2nn(C)cc21 (centres undefined) | -82.8%
21 | Cn1ccnc1C(=O)NCc1cnc2n1CCN(CC1CC1)CC2 | 5.93%
22 | COC(=O)c1ccn(CC(=O)Nc2nn(CC3CC3)c3ccccc23)n1 | 4.95%

Row | Structure (SMILES) | cytotoxicity at 10 µM
23 | CSc1ccc(-c2noc(CN(Cc3ccccc3)C(C)C)n2)cc1 | 3.88%
24 | COc1ccc(N2CCN(Cc3nc(CSC)no3)CC2=O)cc1 | 1.44%
25 | CC(C)OC[C@H]1CCC[C@]12CN(C(=O)C1CCOCC1)CCO2 | -99.1%
26 | COc1cc(C)ccc1OCc1nc(C(=O)N2CCCC2)co1 | -42.5%
27 | NC(=O)c1ccc(OCC(=O)NC2CCc3c(F)cccc32)cc1 (centres undefined) | 14.4%
28 | COc1cccc(OC2CN(C(=O)c3cc(CC(C)C)nn3C)C2)c1 | 53.2%
29 | c1ccc(-c2nc(CNC3CCc4ncnn4C3)no2)cc1 (centres undefined) | -4.16%
30 | CC(=O)N1N=C(c2ccccc2)OC1C(=O)NCCOc1ccccc1 (centres undefined) | -2.86%
31 | NCC1(c2cccc(C(F)(F)F)c2)CCOCC1 | -11.1%
32 | Cc1noc(C)c1CN1CCc2nn(C(C)C)c(=O)cc2C1 | -8.87%
33 | COCCN1CCN(CC(=O)NC2(C#N)CCCC2)CC1C (centres undefined) | 10.7%
34 | CN1CCN(CCOc2ccc(NC(=O)c3ccc[nH]3)cc2)CC1 | -3.26%
35 | O=C(CC1CCCCC1)N1CCOCC1CO (centres undefined) | -0.779%
36 | CN(C)C(=O)N1C[C@H]2CC[C@@H](C1)N(S(=O)(=O)c1cccnc1)C2 | -6.55%
37 | Cc1cnc(CN2CCCCC2c2nc(-c3ccccc3)no2)cn1 (centres undefined) | -42%
38 | CN(C)C(=O)[C@H]1C[C@H]2OCC[C@H]2N(Cc2ccc(F)cc2)C1 | -76.1%
39 | CC(C)O[C@H]1CN(Cc2cnc3c(-c4ccccc4)cnn3c2)C[C@@H]1O | 3.45%
40 | Cc1noc(CC2CCN(Cc3ccc(CCC(C)(C)O)cc3)CC2)n1 | -2.18%
41 | O=C(Nc1cccc(OC(F)F)c1)C1CN(S(=O)(=O)C2CC2)C1 | 0.696%
42 | CO[C@H]1CN(C(=O)c2cccc(C)n2)CC[C@@]12CCCO2 | -6.6%
43 | CNC(=O)N1CCN(C(=O)N(C)C)CC2(CC(=O)N(C)C2)C1 (centres undefined) | 4.9%
44 | Cc1cnn(C2(C(=O)O)CCN(Cc3oc4ccccc4c3C)CC2)c1 | -5.87%

Row | Structure (SMILES) | cytotoxicity at 10 µM
45 | Cn1nc(C(=O)NCc2ccc(Cl)cc2)c2c1CCS(=O)(=O)C2 | 5.01%
46 | CCOc1nnc(CN2CCN(CCOC)CC2)s1 | -12.1%
47 | COC(=O)[C@H]1CN(C(C)=O)CCN1C(C)=O | -3.31%
48 | Cc1nnc(NCCC(=O)NCc2ccccc2)c(C#N)c1C | -3.57%
49 | CC1CCN(CCNCc2cc(-c3ccccc3)cn3nnnc23)CC1 | -20.4%
50 | Cc1cccc(C(=O)N2C[C@@H]3C(CC(=O)NC(C)C)[C@@H]3C2)n1 (some centres undefined) | -3.69%
51 | CCOc1ccc(C(=O)N(C)Cc2nccn2CC(F)(F)F)cc1 | -0.296%
52 | Cc1cccc(N2CCN(CCNC(=O)c3ccnn3C)CC2)c1 | 10.4%
53 | CCC(Nc1nnnn1-c1ccccc1)C(=O)NC1CCSCC1 (centres undefined) | -16%
54 | CCN1CCCC1CN(CCN(C)C)S(=O)(=O)c1ccc(C#N)cc1 (centres undefined) | -28.3%
55 | CCn1nc(C)c2nc(C)nc(NCCc3ccc(C)cc3)c21 | 50.9%
56 | CSc1nnc(C2CCN(C(=O)N3CCOCC3)CC2)n1C(C)C | 3.8%
57 | COc1cccc(CN2CCC3(CC2)CCN(C(=O)[C@@H]2CCCO2)C3)c1 | 0.523%
58 | CCOc1ncccc1NC(=O)NCC(O)c1ccc(OC)cc1 (centres undefined) | -16.6%
59 | Cn1cc(CN2CCCC3(CCN(Cc4ccncc4)C3=O)C2)cn1 (centres undefined) | 8.68%
60 | CC(C)(C)CC(=O)Nc1ccccc1SCC(N)=O | -138%
61 | CN1CCc2[nH]nc(C(=O)N3CCCC4(CC3)CNC(=O)O4)c2C1 (centres undefined) | -44.6%
62 | Cc1nc(N2CCC(C)CC2)ncc1-c1cc(O)nc(N2CCCC2)n1 | 9.82%
63 | Cc1ccc(CC(=O)NCC(O)c2ccc(Cl)cc2Cl)cn1 (centres undefined) | -10.1%
64 | Cc1ccc(C(=O)Nc2ccc(S(=O)(=O)/N=C3\CCCN3C)cc2)s1 | 0.174%
65 | CN(C)S(=O)(=O)N1CCC(Oc2ccccn2)CC1 | 13.6%
66 | Cc1cc(C)nc(Nc2nccnc2C2CCCN(C(C)C)C2)n1 (centres undefined) | -6.15%

Row | Structure (SMILES) | cytotoxicity at 10 µM
67 | CN1C[C@@H](NC(=O)c2ccccc2)C[C@H]1c1nc(-c2cnccn2)no1 | 9.68%
68 | COCCN1CCCC(O)(CN2CCN(c3cnccn3)CC2)C1=O (centres undefined) | 4.04%
69 | Cc1cnn(CC2CN(c3ncnc4ccsc34)CCO2)c1 (centres undefined) | 53.2%
70 | Cc1cc(O)n2nc(C3CCN(C(=O)c4ccccn4)CC3)cc2n1 | -3.36%
71 | CC(C)n1cnc2c1C(C(=O)N1CCCC1)N(CC1CC1)CC2 (centres undefined) | 6.59%
72 | O=C(NC[C@H]1OC[C@@H](NC2CCCCC2)[C@@H]1O)c1cccs1 | -2.36%
73 | Cc1ccc(OCC(=O)N2CCN[C@H]3CS(=O)(=O)C[C@H]32)cn1 | -2.7%
74 | CCc1nc2ccccc2c(=O)n1CC1(O)CCN(C(=O)C2CC2)CC1 | -18.3%
75 | CCC(=O)Nc1cccc(OCC(=O)N(C)Cc2nc(C)c[nH]2)c1 | -4.54%
76 | Cc1cc(C(N)=O)c2c(Br)cccc2n1 | 1.09%
77 | Cc1occc1C(=O)N1CCCN(Cc2nccn2C(C)C)CC1 | -9.24%
78 | NC(=O)c1cn(CC2CCC2)c(C2CC2)n1 | 12.8%
79 | Cc1noc(C2CCN(C(=O)CCNc3ncccn3)CC2)n1 | -6.38%
80 | O=C1CCC2(CCN(Cc3ccc(F)cc3)CC2)N1CCN1CCCC1 | -4.72%
81 | CC(C)c1noc(CCNC(=O)C2COc3ccccc3C2)n1 (centres undefined) | -1.24%
82 | Cc1cc(C(=O)N2CCN(c3ccncc3Cl)CC2)n(C)n1 | -9.1%
83 | CNC(=O)[C@H]1C[C@@H]2CN(C(=O)c3occc3C)C[C@@H]2N1S(C)(=O)=O | -2.95%
84 | Cc1ccc(CNc2ccc(C(=O)N3CCNC(=O)C3)cn2)cc1 | 4.64%
85 | Cn1nc2c(cc1=O)CN(Cc1nc(-c3cccs3)no1)CC2 | -2.82%
86 | Cc1nc(CN(C)C(=O)Nc2cccc(COC(C)C)c2)no1 | 8.45%
87 | O=C(Nc1cc[nH]n1)c1ccc(COCC(F)(F)F)cc1 | -7.46%
88 | CCN1CCC(CNCc2cc(OC)ccc2OC)C1 (centres undefined) | -2%

Row | Structure (SMILES) | cytotoxicity at 10 µM
89 | COc1ccc(Cn2cc(C(=O)N(C)Cc3ccon3)nn2)cc1 | 5.61%
90 | CN(Cc1cnn(C)c1)C(=O)c1ccc(=O)n(Cc2ccccc2)n1 | -134%
91 | COCCCN(Cc1ccccn1)S(=O)(=O)N(C)C | 12%
92 | Cc1nc(C)n(CC2CCCN(c3ncnc4c3CCC4)C2)n1 (centres undefined) | 30.5%
93 | COCC(=O)N1CCC(c2c(C(=O)N(C)C)sc3ncccc23)C1 (centres undefined) | 1.55%
94 | Cc1noc(C)c1CN1C[C@@H]2COC[C@]2(COc2ccc(C#N)cn2)C1 | 9.49%
95 | COc1ccc(C)cc1C(=O)N1CCCC(n2cncn2)C1 (centres undefined) | -13.3%
96 | CCc1cc(O)nc(C2CCCN(Cc3ccncc3)C2)n1 (centres undefined) | -7.05%
97 | O=S1(=O)NCC2(CCN(c3ncccn3)CC2)COc2ccccc21 | -1.34%
98 | Clc1ccccc1CN1CCCC(c2nnc(-c3cnccn3)o2)C1 (centres undefined) | -10.3%
99 | O=C1CN(C(=O)c2ccc(Cl)cc2)CC(O)CN1Cc1cccs1 (centres undefined) | 0.331%
100 | O=C(c1n[nH]c2c1CN(C1CCOC1)CC2)N1CCOCC1 (centres undefined) | 4.88%
101 | O=C(c1cccc2c1OCCO2)N1CCCC1c1noc(C2CC2)n1 (centres undefined) | -14.5%
102 | c1cc(C2CN(C3CCCC3)C2)n[nH]1 | 4%
103 | O=C(Cn1cccc2cc(-c3ccc(F)cc3)nc1-2)N1CCC(O)CC1 | -7.74%
104 | N#Cc1cnc2ccccc2c1N1CCC(C(=O)O)CC1 | 4.28%
105 | O=C(NC[C@]12COC[C@H]1CN(Cc1ccco1)C2)c1ccccc1 | -2.53%
106 | CCc1ccc(-n2c(=O)[nH]c3nc(N4CCSCC4)ncc3c2=O)cc1 | -4.14%
107 | CN(C)C(=O)CCCn1ccc(NC(=O)NCc2cccc(F)c2)n1 | 6.85%
108 | CN(C)c1nc2cn(C3CCSCC3)c(=O)c-2c[nH]1 | 8.56%
109 | COc1cc(C2CC(=O)Oc3cc(C)[nH]c(=O)c32)ccc1OCC(=O)O (centres undefined) | -4.23%
